MPTP block = mitochondrial permeability transition pore inhibitors, primary screen, biochemical, isolated mouse mitochondria, absorbance. Ca2+ swelling absorbance, 30 min. inhibition, % at 10 µM. 360,000 compounds, 1.4% hits;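 active means inhibition of 50% or more, scaled per plate between neutral and stimulator controls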;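 further: 0% = DMSO wells given calcium and 100% = 1 mM EGTA wells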
GPR7 antag = GPR7 receptor antagonists, primary screen, cell-based, fluorescence, single concentration. 290,000 compounds, 1.1% hits. GPR7-expressing cells, fluorescence antagonist assay. inhibition, % at 4.4 µM. Neuropeptides B/W receptor type 1 (Homo sapiens), P48145; in the data active means inhibition above about 16%, passing the limit was not always enough;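 further: cells stimulated with the agonist NPW; 0% = agonist with vehicle and 100% = vehicle without agonist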
Target sequence (P48145 whole entry, looked up): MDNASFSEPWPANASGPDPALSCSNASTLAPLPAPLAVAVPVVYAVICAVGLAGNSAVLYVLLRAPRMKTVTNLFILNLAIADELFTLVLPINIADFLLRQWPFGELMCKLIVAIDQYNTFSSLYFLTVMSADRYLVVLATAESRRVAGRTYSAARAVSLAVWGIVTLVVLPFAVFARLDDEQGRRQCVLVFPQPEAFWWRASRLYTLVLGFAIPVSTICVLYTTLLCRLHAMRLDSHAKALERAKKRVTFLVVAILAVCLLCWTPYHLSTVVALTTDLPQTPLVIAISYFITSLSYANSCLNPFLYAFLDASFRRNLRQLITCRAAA
OX1R antag-1 = OX1R (HCRTR1) antagonists, primary screen, fluorescence, CHO/OX1R cells, Fluo-8 calcium, orexin A; Fluo-8 calcium fluorescence; Orexin/Hypocretin receptor type 1 (Homo sapiens), O43613; inhibition, % at 5 µM; 330,000 compounds, 0.43% hits;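 active means inhibition above its plate's threshold, mean inhibition of all tested compounds on the plate plus 3 SD, cut at about 37% in these data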;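 further: 0% = orexin A challenge wells and 100% = SB-334867-A antagonist wells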
Target sequence (O43613 whole entry, looked up): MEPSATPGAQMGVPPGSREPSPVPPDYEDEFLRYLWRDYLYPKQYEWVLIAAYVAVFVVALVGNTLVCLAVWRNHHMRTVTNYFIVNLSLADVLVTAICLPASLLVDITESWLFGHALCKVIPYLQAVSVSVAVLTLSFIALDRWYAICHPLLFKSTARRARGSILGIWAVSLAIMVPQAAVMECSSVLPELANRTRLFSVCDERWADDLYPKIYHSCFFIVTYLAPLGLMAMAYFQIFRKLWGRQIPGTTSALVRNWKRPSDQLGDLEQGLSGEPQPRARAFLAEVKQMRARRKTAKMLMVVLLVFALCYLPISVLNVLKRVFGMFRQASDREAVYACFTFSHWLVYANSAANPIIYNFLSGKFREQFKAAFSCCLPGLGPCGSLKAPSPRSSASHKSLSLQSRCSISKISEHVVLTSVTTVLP
OX1R antag-2 = antagonists of human orexin 1 receptor (OX1R); OX1R-expressing cells, FRET antagonist read-out; inhibition, % at 6.6 µM; Orexin/Hypocretin receptor type 1 (Homo sapiens), O43613; 330,000 compounds, 1.8% hits; AID 485270, 2010; in the data active means inhibition mostly above about 38%, no sharp cut-off; inactive means mostly below about 40%;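 further: 0% = agonist challenge alone and 100% = reference antagonist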
CHO parental Ca = ATP-evoked calcium signal inhibitors, parental CHO, primary screen, counter-screen for OX1R antagonist project, cell-based, fluorescence, Fluo-8 calcium dye | inhibition, % at 5.6 µM | AID 463079, 2010 | 330,000 compounds, 0.63% hits | parental CHO-K1, ATP-induced calcium, Fluo-8 fluorescence;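 active means inhibition above that plate's mean sample inhibition plus 3 SD, cut at about 26% in these data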;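 further: 0% = ATP-challenged DMSO wells and 100% = DMSO wells without ATP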
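Measured by: calcium-sensitive Fluo-8 fluorescence / Test system: CHO parental line / Controls: ATP-challenged DMSO wells low, unchallenged DMSO wells high / Measure: % inhibition / Compound: single nominal dose of 5.6 µM per compound / Replicates: single well per compound, no replicates / Reagent: ATP as calcium-mobilizing challenge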
MPTP counter = fluorescence retest of MPTP screen hits in isolated mitochondria, single concentration; shares compounds with MPTP block; membrane potential, Rhodamine 123 fluorescence; inhibition, % at 10 µM; 5,000 compounds, 78% hits; in the data active means inhibition above about 22%;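 further: 0% = DMSO vehicle and 100% = positive control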
Starred values were filed as active, the others as inactive; x = no result shown; ! = not active in a repeat. Most compounds without a hit are left out; they make up all but 3.8% or so of the library.

SMILES | MPTP block | GPR7 antag | OX1R antag-1 | OX1R antag-2 | CHO parental Ca | MPTP counter
CN(C)C(=O)c1ccc(Cc2cn(C)c3ccccc23)nc1 | 0.1 | x | x | x | x | x
CN(C)c1ccc(NC(=O)Nc2csc3ccccc23)cc1 | 51.5* | 0.0 | 28.6 | 56.8* | -15.0 | 54.1*
O=C(Cc1cc(C(F)(F)F)cc(C(F)(F)F)c1)Nc1c(-c2ccccc2)[nH][nH]c1=O | 2.5 | x | x | x | x | x
O=[N+]([O-])c1ccc(Nc2c3ccccc3nc3ccccc23)cc1 | 79.6* | -5.3 | x | x | x | 77.2*
Cc1ncoc1C(=O)N1CCCC(C(=O)c2ccc(C(F)(F)F)cc2)C1 (configuration not stated) | 2.6 | -10.0 | -11.2 | 16.7 | -7.2 | x
COc1ccc(-c2cnnc(N/N=C/c3ccc(O)cc3)n2)cc1 | -0.7 | -6.4 | -39.4 | 21.8 | -19.2 | x
CC(=O)CC1(OC(C)=O)C(=O)N(C)c2ccccc21 (configuration not stated) | -1.5 | -2.2 | -13.1 | 17.8 | 1.5 | x
Cc1cc(=O)oc2cc(O)cc(OCc3ccccc3)c12 | 77.8* | x | x | x | x | 97.7*
O=[N+]([O-])c1cccc(-c2nc3ccc([N+](=O)[O-])cc3[nH]2)c1 | 93.1* | -3.4 | -2.1 | 43.7 | -5.9 | 82.9*
Cc1onc(-c2ccccc2Cl)c1C(=O)OCC(=O)N1CCCCC1 | -0.2 | x | -22.7 | 0.5 | -17.6 | x
CCCCN(C(=O)COC(=O)CSc1ccc([N+](=O)[O-])cc1)c1c(N)n(CCC)c(=O)[nH]c1=O | -2.5 | x | -13.6 | 22.3 | -4.6 | x
CN1CCN(C2=Cc3ccccc3Sc3cc(F)ccc32)CC1 | 97.7* | -0.4 | -5.0 | 12.6 | 5.0 | -8.6
O=C(c1cc(Br)c(Br)s1)N1CCN(c2ccccn2)CC1 | 1.0 | -1.8 | -26.0 | 24.1 | -11.6 | x
CN(C)CCOc1ccc(-c2c(-c3ccccc3)sc3ccccc23)cc1 | 103.8* | x | 64.2* | 10.5 | 49.0* | -17.0
COc1ccccc1CNc1nc(NCc2ccccc2)nc2ccsc12 | 74.1* | x | x | x | x | 95.2*
O=C(NCCc1ccccc1)c1ccc2c(c1)S(=O)(=O)c1cc(Cl)ccc1C2=O | 3.9 | x | 0.4 | 13.5 | -22.5 | x
CCCCCCCCN1C(=O)[C@H](CC(=O)NCCCCc2ccccc2)C[C@@]2(C(=O)OC)CC(C)(C)CC=C12 | 1.1 | x | x | x | x | x
S=C(NCCc1ccccc1)Nc1cnc2ccccc2c1 | 77.4* | -11.6 | -10.3 | 11.3 | 0.8 | 77.8*
COc1ccccc1CNc1nc(NCc2ccc(C)cc2C)c2sccc2n1 | 66.8* | x | x | x | x | 101.5*
NNC(=O)C(=O)NCCCN1CCOCC1 | -0.8 | -0.5 | -11.1 | 7.9 | -3.2 | x
O=C(CSc1ncc(-c2ccc(F)cc2)n1Cc1ccco1)Nc1ccc2c(c1)OCO2 | 85.1* | 29.3* | 29.3 | 43.2 | 37.9* | 61.7*
CC(C)(CNC(=O)c1cccs1)N1CCOCC1 | -0.2 | x | 4.9 | 3.8 | -0.9 | x
Cc1csc(NC(=O)c2cc[n+]([O-])cc2)n1 | -0.5 | -8.4 | -16.9 | 6.8 | -5.7 | x
COCCCNC(=O)Cc1c(C)c2cc3c(cc2oc1=O)OC(C)(C)CC3 | -0.2 | -10.7 | -23.9 | 17.8 | -6.6 | x
N#C/C(=C(/O)c1ccc(F)cc1)c1nc2ccccc2s1 | 78.4* | -9.4 | 4.1 | 38.3 | 1.3 | 96.1*
SMILES | MPTP block | GPR7 antag | OX1R antag-1 | OX1R antag-2 | CHO parental Ca | MPTP counter
Oc1cccc2c(NC(=S)Nc3ccc(SC(F)F)cc3)cccc12 | 87.6* | -2.3 | 2.7 | 22.4 | 1.0 | 88.1*
COc1c(N2C[C@@H]3CCCN[C@@H]3C2)c(F)cc2c(=O)c(C(=O)O)cn(C3CC3)c12 | x | x | -5.5 | 8.0 | -9.9 | x
O=C(CNC(=O)c1ccco1)OCC(=O)c1ccc(Cl)cc1 | -1.9 | 0.6 | -7.7 | 5.2 | -2.9 | x
Cc1ccc([N+](=O)[O-])cc1N=C1C(=O)Nc2ccccc21 | -0.9 | 9.6 | -24.4 | 16.7 | -2.4 | x
CN(C)c1cc[n+](CC(=O)Nc2ccc(OC(F)F)cc2)cc1 | 1.5 | 17.3 | -13.0 | 19.1 | -6.9 | x
CCCNC(=O)C1CCC(CNS(=O)(=O)c2cccc3nsnc23)CC1 (configuration not stated) | -0.6 | -17.0 | 7.6 | 33.6 | 0.3 | x
Fc1ccccc1CNc1ccc(Cl)c(Cl)c1 | 7.7 | -20.0 | 17.1 | 15.3 | 4.9 | x
Oc1cccc(NC(=S)Nc2ccc(SC(F)F)cc2)c1 | 91.0* | -5.2 | -1.5 | 11.6 | -1.1 | 84.3*
CC(NC(=O)COC(=O)c1cc(NS(=O)(=O)c2ccc(Cl)c([N+](=O)[O-])c2)ccc1O)C1CC2CCC1C2 (configuration not stated) | 61.3* | -0.2 | 9.8 | 10.5 | -2.9 | 66.1*
CCCc1cc(O)c2c(C)cc(=O)oc2c1 | 82.4* | -6.4 | -15.8 | 34.4 | -2.3 | 87.5*
Cn1nc(C(F)(F)F)c2cc(C(=O)Nc3ccc(F)cc3)sc21 | 26.4 | -15.1 | -28.1 | 16.2 | -31.2 | x
Cc1cc(O)c(-c2ccno2)cc1Cl | 81.6* | -4.8 | 5.7 | 29.1 | -5.9 | 88.0*
CCOC(=O)Nc1cc(N)ncn1 | 0.1 | x | x | x | x | x
CC(C)(C)NC(=S)Nc1cccc(C(F)(F)F)c1 | 65.2* | -18.3 | 3.8 | 17.5 | 19.0 | 84.2*
S=C(NCCSCc1ccc(Cl)cc1)Nc1ccccc1 | 68.1* | 8.7 | -13.0 | 6.2 | 18.8 | 97.0*
Cc1ccc(Cl)cc1NC(=O)c1ccccc1OCC(=O)Nc1ccc(Cl)cc1 | 88.2* | -9.8 | 3.9 | 5.5 | -2.6 | 92.9*
CCC(C)(O)c1[nH]c2ccc(C#N)cc2c1C (configuration not stated) | -0.7 | -3.6 | -10.1 | 8.8 | -11.3 | x
CSc1ccc2c(c1)C(N1CCN(C)CC1)Cc1ccccc1S2 (configuration not stated) | 104.0*! | 35.1* | 20.5 | 9.2 | 12.3 | -17.5
O=C(NCCCN1CCOCC1)c1cc(Cl)ccc1[N+](=O)[O-] | 0.7 | -3.6 | 5.7 | 30.0 | -2.9 | x
Cc1ccc(-c2nc3ccc([N+](=O)[O-])cc3[nH]2)cc1 | 75.8* | 53.5* | -5.6 | 48.3 | -11.1 | 81.8*
O=C(NNC(=O)c1cc(-c2ccncc2)nc2ccccc12)c1cccc(Cl)c1 | -1.5 | x | -19.1 | 14.2 | -16.5 | x
Fc1cc(Br)ccc1NC(=S)Nc1ccccc1 | 91.7* | 14.9 | -10.4 | 4.7 | 3.2 | 92.6*
COc1ccccc1CNc1nc(NCc2ccccc2F)c2sccc2n1 | 101.2* | x | x | x | x | 103.9*
CCC(NC(=O)Nc1nnc(C(F)(F)F)s1)(C(F)(F)F)C(F)(F)F | 101.1* | 29.3* | 64.9* | 59.7* | 81.1* | 112.4*
O=C(NCCN1C(=O)S/C(=C\c2ccc(Cl)c(Cl)c2)C1=O)c1cnccn1 | 8.3 | -3.2 | -3.0 | 5.8 | -1.2 | x
Cc1cccc(NC(=O)c2cc(-c3cc(C)ccc3O)n[nH]2)c1 | 1.2 | 15.2 | -18.5 | 25.3 | 6.3 | x
